Measured values published in ChEMBL document CHEMBL3046721, “3-(Arylthiomethyl)isoxazole-4,5-dicarboxamides: chemoselective nucleophilic chemistry and insecticidal activity” (2009).
The source made the active and inactive calls.

Key:
Spodoptera exigua [1] = assay: Insecticidal activity against second-instar larval stage of Spodoptera exigua fed with artificial diet containing compound assessed as mortality at 50 ug/cm2 after 5 days by diet-based secondary assay; type: functional; settings: 120 h
How it was run: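 Second-instar larvae on 128-well trays with 1 mL diet dosed at 50 μg/cm2, eight wells per treatment under clear plastic. Percent mortality averaged over the eight wells, scored 5 days after assay start; tested only on primary-screen hits (>67% mortality).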

Aedes aegypti = assay: Insecticidal activity against larvae of Aedes aegypti assessed as mortality after 3 days by high-throughput screening assay; type: functional, organism-based
How it was run: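 One-day-old larvae placed in 96-well plates pre-treated with 6 μg/well, applied in 15 μl DMSO-acetone-water (1:1:8) and dried. Plates lidded, held at room temperature, mortality graded 3 days post-treatment. Six replicates per treatment.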

Spodoptera exigua [2] = assay: Insecticidal activity against larvae of Spodoptera exigua fed with artificial diet containing compound assessed as mortality after 6 days by high-throughput screening assay; type: functional; parameters: concentration or dose not given beside the values
How it was run: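 Artificial diet (100 μl/well, 96-well) pretreated with 12 μg compound in 30 μl DMSO-acetone-water (2:1:7), dried several hours, then seeded with eggs. Plates covered, kept in dark at 29°C, mortality recorded 6 days post-treatment. Six replicates per treatment.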

Helicoverpa zea = assay: Insecticidal activity against second-instar larval stage of Helicoverpa zea (corn earworm) fed with artificial diet containing compound assessed as mortality after 5 days by diet-based secondary assay; type: functional, organism-based
How it was run: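 Follow-up for primary-screen hits (>67% mortality): 128-well diet trays, 1 mL diet containing selected dosages, second-instar larvae. Wells covered with clear plastic, eight wells per treatment, percent mortality averaged over eight wells at 5 days. Approximate LC50 estimated by probit analysis.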

SMILES	mortality at 50 µg/cm2 (Spodoptera exigua [1])	mortality (Aedes aegypti)	mortality (Spodoptera exigua [2])	mortality (Helicoverpa zea)
CC(C)NC(=O)c1onc(CS(=O)(=O)c2ccccc2)c1C(=O)NC(C)C	0%	inactive	100%	inactive
CC(C)CCNC(=O)c1onc(CSc2ccccn2)c1C(=O)NCCC(C)C	–	inactive	–	–
O=C(NCc1ccccc1)c1onc(CSc2ccccn2)c1C(=O)NCc1ccccc1	0%	inactive	67%	–
C=CCNC(=O)c1onc(CSc2ccncc2)c1C(=O)NCC=C	–	inactive	17%	–
COCCNC(=O)c1c(CS(=O)(=O)c2ccc(Cl)cc2)noc1C(=O)NCc1ccccc1	0%	inactive	100%	inactive
CC(C)NC(=O)c1onc(CSc2ccc(F)cc2)c1C(=O)NC(C)C	–	inactive	50%	–
O=C(NCc1ccccc1)c1onc(CSc2ccccc2)c1C(=O)NCc1ccccc1	–	inactive	67%	–
CC(C)CCNC(=O)c1onc(CSc2ccccc2)c1C(=O)NCCC(C)C	–	inactive	33%	–
O=C(NCc1ccccc1)c1onc(CSc2ccc(Cl)cc2)c1C(=O)NCc1ccccc1	0%	inactive	67%	–
Cc1cc(C)cc(SCc2noc(C(=O)NCc3ccccc3)c2C(=O)NCc2ccccc2)c1	0%	inactive	83%	inactive
COCCNC(=O)c1onc(CSc2ccccc2)c1C(=O)NCCOC	0%	inactive	83%	inactive
COCCNC(=O)c1onc(CSc2ccc(F)cc2)c1C(=O)NCCOC	0%	inactive	67%	–
C=CCNC(=O)c1onc(CSc2ccc(F)cc2)c1C(=O)NCC=C	0%	inactive	67%	–
CCCNC(=O)c1onc(CSc2ccc(Cl)cc2)c1C(=O)NCCC	–	inactive	50%	–
CCCCNC(=O)c1c(CSc2ccc(Cl)cc2)noc1C(=O)NCc1ccccc1	0%	inactive	83%	inactive
CCCCNC(=O)c1onc(CSc2cccc(OC)c2)c1C(=O)NCCCC	–	inactive	–	–
CC(C)CCNC(=O)c1c(CSc2ccc(Cl)cc2)noc1C(=O)NCc1ccccc1	0%	inactive	67%	–
C=CCNC(=O)c1onc(CS(=O)(=O)c2ccccc2)c1C(=O)NCC=C	0%	inactive	100%	inactive
CC(C)NC(=O)c1onc(CSc2ccccc2)c1C(=O)NC(C)C	0%	inactive	67%	–
Cc1cc(C)cc(SCc2noc(C(=O)NC(C)C)c2C(=O)NC(C)C)c1	–	inactive	–	–
Cc1cc(C)cc(SCc2noc(C(=O)NCCC(C)C)c2C(=O)NCCC(C)C)c1	–	inactive	–	–

SMILES	mortality at 50 µg/cm2 (Spodoptera exigua [1])	mortality (Aedes aegypti)	mortality (Spodoptera exigua [2])	mortality (Helicoverpa zea)
CCCCNC(=O)c1c(CS(=O)(=O)c2ccccc2)noc1C(=O)NCc1ccccc1	0%	inactive	67%	–
CCCNC(=O)c1onc(CS(=O)(=O)c2ccccc2)c1C(=O)NCCC	0%	inactive	100%	inactive
C=CCNC(=O)c1c(CSc2ccccc2)noc1C(=O)NCc1ccccc1	–	inactive	0%	–
CCCNC(=O)c1onc(CSc2cccc(OC)c2)c1C(=O)NCCC	–	inactive	50%	–
COCCNC(=O)c1onc(CSc2cccc(OC)c2)c1C(=O)NCCOC	0%	inactive	67%	–
COCCNC(=O)c1onc(CS(=O)(=O)c2ccc(Cl)cc2)c1C(=O)NCCOC	0%	inactive	100%	inactive
CCCNC(=O)c1c(CSc2ccc(Cl)cc2)noc1C(=O)NCc1ccccc1	0%	inactive	100%	inactive
CCCCNC(=O)c1onc(CS(=O)(=O)c2ccc(Cl)cc2)c1C(=O)NCCCC	0%	inactive	100%	inactive
CCCCNC(=O)c1onc(CSc2ccc(Cl)cc2)c1C(=O)NCCCC	–	inactive	33%	–
CCCCNC(=O)c1onc(CSc2ccc(F)cc2)c1C(=O)NCCCC	–	inactive	50%	–
CC(C)NC(=O)c1onc(CS(=O)(=O)c2ccc(Cl)cc2)c1C(=O)NC(C)C	0%	inactive	97%	inactive
CCCNC(=O)c1onc(CSc2ccncc2)c1C(=O)NCCC	–	inactive	33%	–
COc1cccc(SCc2noc(C(=O)NCc3ccccc3)c2C(=O)NCc2ccccc2)c1	–	inactive	50%	–
CC(C)CCNC(=O)c1onc(CSc2ccc(F)cc2)c1C(=O)NCCC(C)C	38%	inactive	100%	inactive
CCCCNC(=O)c1onc(CSc2ccccc2)c1C(=O)NCCCC	–	inactive	–	–
CCCNC(=O)c1onc(CSc2cc(C)cc(C)c2)c1C(=O)NCCC	–	inactive	50%	–
CCCCNC(=O)c1c(CSc2ccccc2)noc1C(=O)NCc1ccccc1	0%	inactive	100%	inactive
CC(C)NC(=O)c1c(CSc2ccc(Cl)cc2)noc1C(=O)NCc1ccccc1	0%	inactive	100%	inactive
COCCNC(=O)c1c(CS(=O)(=O)c2ccccc2)noc1C(=O)NCc1ccccc1	–	inactive	100%	inactive
CC(C)CCNC(=O)c1onc(CSc2ccncc2)c1C(=O)NCCC(C)C	0%	inactive	83%	–
C=CCNC(=O)c1onc(CSc2ccc(Cl)cc2)c1C(=O)NCC=C	–	inactive	17%	–

SMILES	mortality at 50 µg/cm2 (Spodoptera exigua [1])	mortality (Aedes aegypti)	mortality (Spodoptera exigua [2])	mortality (Helicoverpa zea)
CCCNC(=O)c1onc(CSc2ccccn2)c1C(=O)NCCC	–	inactive	50%	–
CC(C)NC(=O)c1onc(CSc2ccccn2)c1C(=O)NC(C)C	–	inactive	50%	–
COCCNC(=O)c1onc(CSc2ccccn2)c1C(=O)NCCOC	–	inactive	17%	–
CCCNC(=O)c1onc(CSc2ccc(F)cc2)c1C(=O)NCCC	–	inactive	33%	–
C=CCNC(=O)c1onc(CSc2ccccn2)c1C(=O)NCC=C	–	inactive	17%	–
CC(C)CCNC(=O)c1c(CSc2ccccc2)noc1C(=O)NCc1ccccc1	0%	inactive	67%	–
COc1cccc(SCc2noc(C(=O)NCCC(C)C)c2C(=O)NCCC(C)C)c1	–	inactive	–	–
COCCNC(=O)c1onc(CSc2cc(C)cc(C)c2)c1C(=O)NCCOC	–	inactive	–	–
COCCNC(=O)c1c(CSc2ccc(Cl)cc2)noc1C(=O)NCc1ccccc1	–	inactive	17%	–
CC(C)NC(=O)c1c(CS(=O)(=O)c2ccc(Cl)cc2)noc1C(=O)NCc1ccccc1	–	inactive	–	–
COCCNC(=O)c1onc(CSc2ccncc2)c1C(=O)NCCOC	–	inactive	50%	–
C=CCNC(=O)c1onc(CSc2cc(C)cc(C)c2)c1C(=O)NCC=C	–	inactive	17%	–
C=CCNC(=O)c1onc(CSc2cccc(OC)c2)c1C(=O)NCC=C	0%	inactive	67%	–
C=CCNC(=O)c1onc(CSc2ccccc2)c1C(=O)NCC=C	–	inactive	33%	–
CCCCNC(=O)c1onc(CSc2ccccn2)c1C(=O)NCCCC	–	inactive	–	–
O=C(NCc1ccccc1)c1onc(CSc2ccc(F)cc2)c1C(=O)NCc1ccccc1	0%	inactive	67%	–
CCCCNC(=O)c1onc(CSc2cc(C)cc(C)c2)c1C(=O)NCCCC	–	inactive	–	–
CCCCNC(=O)c1onc(CSc2ccncc2)c1C(=O)NCCCC	0%	inactive	67%	–
O=C(NCc1ccccc1)c1onc(CSc2ccncc2)c1C(=O)NCc1ccccc1	–	inactive	–	–
CCCNC(=O)c1onc(CSc2ccccc2)c1C(=O)NCCC	–	inactive	50%	–
COCCNC(=O)c1c(CSc2ccccc2)noc1C(=O)NCc1ccccc1	–	inactive	17%	–
